# Assay outcomes from PubChem.
# Sampled rows, rich in hits. Any-hit rate of the full collection: about 3.9%.
# FLuc stim CS – firefly luciferase counter-screen for stimulation assays; ATPlite luciferase biochemical, luminescence, 10 min; 0 = ATP-free wells, 1 = DMSO control; activation factor at 10 µM; 200,000 tested, under 10 active; AID 1027;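 active means luciferase activation factor, scaled between plate controls, of at least 2 with compound at 10 µM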
#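 Material: luciferase plus luciferin reagent, cell-free. Medium: PBS buffer for ATP. Also added: ATP substrate, dispensed from a 10.24 µM working solution in PBS. Doses: test compounds dosed from 2 mM stocks in 100% DMSO. Incubation: 10 min post-reagent at room temperature. Technique: light output (luminescence). Read-out basis: luminescence gain marking luciferase activators.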
# NF-kB neuron act – compounds increasing NF-kB expression in human neuronal cells | NF-kB reporter expression; active compounds read high | fold change at 12.5 µM | hit rate 1.6% among 190,000 | AID 1239; in the data active means fold change above about 3.3
# APP 5'UTR act – activates APP 5'UTR luciferase reporter | SH-SY5Y APP 5'UTR luciferase reporter, luminescence; zero percent = DMSO vehicle wells | activation, % at 2 µM | hit rate 1% among 190,000 | AID 1276;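 active means activation above a set limit, based on mean plus 3 SD of controls, cut at about 140% in these data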
# FLuc inh counter – Photinus pyralis luciferase inhibition counter-screen; P08659; ATPLite firefly luciferase biochemical luminescence, 10 min; inhibition, % at 10 µM; hit rate 1.5% among 200,000;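 active means inhibition above about 50% when tested at 10 µM, limit read from the data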
# Rad51 HR inh – blocks human Rad51 in homologous recombination | inhibition, % at 10 µM | Q06609 | AID 1385 | hRad51 DNA strand exchange, fluorescence dequenching | hit rate 0.085% among 200,000;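 active means inhibition above 40% at the single screening dose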
#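 Read-out basis: percent inhibition relative to plate controls and blanks / Assay system: human Rad51 nucleoprotein filaments preassembled on unlabelled ssDNA / Timing: filaments 15 min 37 °C, then compound 30 min / Control set: per-plate controls and blanks / Technique: fluorescence dequenching at 485/520 nm / Compound: 10 µM final, single point / Also added: Fluorescein- and BHQ1-tagged 47-mer duplex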
# STAT1 act – activators of IFN-gamma induced STAT1 signaling | hit rate 2.6% among 200,000 | activation (% of control), % at 5.5 µM | NIH 3T3 STAT1-luciferase reporter, luminescence; 100% = IFN-gamma alone, no compound;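 active means activation above the screen-wide mean activation plus 3 SD, cut at about 130% in these data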
# A number is an active result; – = inactive; · = no result given.
SMILES,FLuc stim CS,NF-kB neuron act,APP 5'UTR act,FLuc inh counter,Rad51 HR inh,STAT1 act
CC(C)CCn1c(Sc2nc3ccccc3o2)nc2c1c(=O)[nH]c(=O)n2C,–,–,–,–,–,–
Cc1ccc(C(=O)NCC(=O)NCCc2ccc(S(N)(=O)=O)cc2)s1,·,·,·,·,–,·
Cc1cc(SCC(=O)OC/C(O)=C(\C#N)c2nc3ccccc3[nH]2)c(C)cc1Br,–,–,–,–,–,–
CCn1c(C(C)NC(=O)c2ccc(Cl)cc2)n[nH]c1=S (centres undefined),–,–,–,–,–,–
COc1ccc(C(=O)c2sc3nc(-c4ccccc4)ccc3c2N)cc1,–,–,–,–,–,–
Nc1c(C(=O)Nc2ccccc2F)sc2nc(-c3ccco3)ccc12,–,–,140.5,–,–,–
COc1ccc2c(c1OC)C(=O)N(c1ccc(C)cc1)C2,·,·,·,·,–,·
COc1cccc(CNC(=O)CCC2CCCN(C(=O)C3CCOCC3)C2)c1 (centres undefined),–,–,–,–,·,–
COc1ccc(-n2nc([N+](=O)[O-])c(=NCc3ccco3)n2O)cc1,–,–,–,–,–,143.2
c1ccc(OCc2nc(-c3cccs3)no2)cc1,–,–,–,–,–,144.9
O=C1C(C=Nc2ccc(F)cc2)=C(O)c2ccccc21,–,7.14,148.0,77.0,–,148.6
COc1ccc(OC)c2sc(N3CCc4ccccc4C3)nc12,–,–,–,–,–,–
CN(C)/C=C/C(=O)c1ccc(Oc2ncccn2)cc1,–,–,–,–,–,–
COc1ccc(-c2cc(-c3ccccc3)c(C#N)c(S(C)=O)n2)cc1 (centres undefined),–,3.58,·,–,–,–
FC(F)(F)c1cnc(-c2cnc(-c3ccncc3)nc2)c(Cl)c1,–,–,–,–,–,140.4
O=c1[nH]c(-c2ccco2)nc2sc3c(c12)CCCC3,–,5.78,154.2,–,·,149.4
CCn1cnc2cc(NCc3ccc(C)cc3)ccc21,–,–,–,–,–,136
O=C(N/N=C/C=C/c1ccccc1)c1n[nH]c2c1CCC2,–,–,–,–,·,–
